In brackets after ≈: the same amount, converted by molar mass. Activity calls are given as the source filed them. The calls are words filed in the database; no cut-off is given here.
Tests used:
[1] = tested on: Staphylococcus aureus; experiment: Antibacterial activity against methicillin-resistant Staphylococcus aureus; assay type: functional, organism-based
In short: (§1)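 Samples in DMSO, serially diluted in 0.9% saline, tested in duplicate. Inoculum set against the 0.5 McFarland standard by absorbance at 630 nm, then diluted in broth. Growth, solvent and media controls included. Absorbance read at 630 nm before and after incubation. IC50 taken from percent growth versus concentration. Inactivity was scored at 20 µg/mL.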

[2] = tested on: Vero; experiment: Cytotoxicity against Vero cells by neutral red assay; assay type: cell-based; settings: chlorocebus sabaeus
In short: (§2)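 Cells seeded 25,000/well, grown 24 h, then exposed to samples 48 h; viable cells quantified by neutral red uptake. IC50 taken from logarithmic plots of growth inhibition versus concentration; DMSO vehicle control.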

[3] = tested on: Aspergillus fumigatus; experiment: Antifungal activity against Aspergillus fumigatus; assay type: functional, organism-based
In short: (§3)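 Samples in DMSO serially diluted in 0.9% saline, tested in duplicate; inocula set against 0.5 McFarland standard (absorbance 630 nm) and diluted in broth to recommended levels. Growth, solvent and media controls included. Read at 630 nm, or fluorescence 544ex/590em for M. intracellulare (modified Alamar Blue), before and after incubation; IC50 from percent growth versus concentration.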

[4] = tested on: Plasmodium falciparum; experiment: Antimalarial activity against Plasmodium falciparum W2; assay type: functional, organism-based
In short: (§4)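 P. falciparum-infected erythrocytes at 2% parasitemia, 2% hematocrit in RPMI 1640 with 10% human serum and 60 µg/mL amikacin, exposed to serial dilutions 72 h at 37 °C under 90% N2/5% O2/5% CO2. Parasite LDH measured with Malstat reagent then NBT/PES, stopped with 5% acetic acid, A650; IC50 from dose–response. DMSO 0.25% vehicle.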

[5] = tested on: LLC-PK1; experiment: Cytotoxicity against LLC-PK1 cells by neutral red assay; assay type: cell-based; settings: Sus scrofa; in short: as §2
[6] = tested on: Mycobacterium intracellulare; experiment: Antimicrobial activity against Mycobacterium intracellular; assay type: functional, organism-based; in short: as §3
[7] = tested on: Plasmodium falciparum; experiment: Antimalarial activity against Plasmodium falciparum D6; assay type: functional, organism-based; in short: as §4
[8] = tested on: Candida albicans; experiment: Antifungal activity against Candida albicans; assay type: functional, organism-based; in short: as §3
[9] = tested on: Cryptococcus neoformans; experiment: Antifungal activity against Cryptococcus neoformans; assay type: functional, organism-based; in short: as §3
[10] = tested on: Leishmania donovani; experiment: Antileishmanial activity against Leishmania donovani promastigotes after 48 hrs by Alamar blue assay; assay type: functional, organism-based
In short: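 L. donovani promastigotes grown in RPMI 1640 + 10% fetal calf serum at 26 °C; 3-day culture diluted to 5 × 10^5/mL, drug dilutions made directly in suspension, 48 h at 26 °C. Alamar blue fluorescence 544 nm ex/590 nm em; IC50 and IC90 from percent growth vs concentration curves.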

[11] = tested on: LLC-PK1; experiment: Cytotoxicity against LLC-PK1 cells up to 23.8 ug/mL by neutral red assay; assay type: cell-based, Sus scrofa; settings: pig
[12] = tested on: Vero; experiment: Cytotoxicity against Vero cells up to 23.8 ug/mL by neutral red assay; assay type: cell-based; settings: chlorocebus sabaeus
[13] = tested on: Leishmania donovani; experiment: Antileishmanial activity against Leishmania donovani promastigotes after 48 hrs at 40 ug/mL by Alamar blue assay; assay type: functional, organism-based
[14] = tested on: LLC-PK1; experiment: Cytotoxicity against LLC-PK1 cells up to 4.76 ug/mL by neutral red assay; assay type: cell-based, Sus scrofa; settings: pig
[15] = tested on: Vero; experiment: Cytotoxicity against Vero cells up to 4.76 ug/mL by neutral red assay; assay type: cell-based; settings: chlorocebus sabaeus
[16] = tested on: Cryptococcus neoformans; experiment: Antifungal activity against Cryptococcus neoformans at 20 ug/mL; assay type: functional, organism-based
[17] = tested on: Candida albicans; experiment: Antifungal activity against Candida albicans at 20 ug/mL; assay type: functional, organism-based
[18] = tested on: Staphylococcus aureus; experiment: Antibacterial activity against methicillin-resistant Staphylococcus aureus at 20 ug/mL; assay type: functional, organism-based; in short: as §1

Row | Structure (SMILES) | Activity [3] | Activity [4] | Activity [6] | Activity [7] | IC50 [10] [µg/mL] | IC90 [10] [µg/mL] | Activity [18] | other results
1 | Cc1c(O)c(C=O)c(O)c(C(=O)CC(C)C)c1O [GRANDINOL] | inactive | inactive | inactive | inactive | 21 (≈ 83.2 µM) | 39 (≈ 155 µM) | – | IC50 [1]: 8 µg/mL (≈ 31.7 µM); IC50 [2]: 8 µg/mL (≈ 31.7 µM); IC50 [5]: 7 µg/mL (≈ 27.7 µM); IC50 [8]: 10 µg/mL (≈ 39.6 µM); IC50 [9]: 10 µg/mL (≈ 39.6 µM)
2 | C=CCOc1cc(O)c(C(C)=O)c(O)c1C=O | – | – | – | – | – | – | – | Activity [11]: Not Active; Activity [12]: Not Active; Activity [13]: inactive
3 | C=CCOc1cc(O)c(C(=O)CC(C)C)c(O)c1C=O | – | – | – | – | 5.3 (≈ 19 µM) | 31 (≈ 111 µM) | – | IC50 [2]: 17 µg/mL (≈ 61.1 µM); IC50 [5]: 9 µg/mL (≈ 32.3 µM)
4 | CC(C)CC(=O)c1c(O)c(C=O)c(O)c(C=O)c1O [JENSENONE] | inactive | inactive | inactive | inactive | 19 (≈ 71.4 µM) | 35 (≈ 131 µM) | – | IC50 [1]: 20 µg/mL (≈ 75.1 µM); Activity [14]: Not Active; Activity [15]: Not Active; Activity [16]: inactive; IC50 [8]: 5.5 µg/mL (≈ 20.7 µM)
5 | C[C@@H]1CC[C@H]2[C@@H](C)C(=O)O[C@@H]3O[C@@]4(C)CC[C@@H]1[C@]32OO4 | inactive | – | inactive | – | – | – | – | –
6 | C=CCOc1cc(O)c(C(C)=O)c(O)c1C(C)=O | – | – | – | – | – | – | – | Activity [11]: Not Active; Activity [12]: Not Active; Activity [13]: inactive
7 | CC(=O)c1c(O)cc(OCCC(C)C)c(C=O)c1O | – | – | – | – | 7.8 (≈ 29.3 µM) | > 40 | – | Activity [11]: Not Active; Activity [12]: Not Active
8 | CC(=O)c1c(O)cc(O)c(C=O)c1O | inactive | inactive | inactive | inactive | – | – | inactive | IC50 [2]: 17.5 µg/mL (≈ 89.2 µM); Activity [16]: inactive; IC50 [5]: 10 µg/mL (≈ 51 µM); Activity [17]: inactive; Activity [13]: inactive
9 | CC(C)=CCc1c(O)c(C=O)c(O)c(C(=O)/C(C)=C/O)c1O | inactive | inactive | inactive | inactive | – | > 40 | inactive | IC50 [2]: 19 µg/mL (≈ 62 µM); Activity [16]: inactive; IC50 [5]: 14.5 µg/mL (≈ 47.3 µM); Activity [17]: inactive
10 | CC(=O)c1c(O)c(C)c(O)c(C=O)c1O | inactive | inactive | inactive | inactive | – | – | inactive | Activity [14]: Not Active; Activity [15]: Not Active; Activity [16]: inactive; IC50 [8]: 15 µg/mL (≈ 71.4 µM); Activity [13]: inactive
11 | O=C(O)c1cn(C2CC2)c2cc(N3CCNCC3)c(F)cc2c1=O | inactive | – | inactive | – | – | – | – | –
12 | CCN(CC)CCCC(C)Nc1ccnc2cc(Cl)ccc12 (configuration not stated) | inactive | – | inactive | – | – | – | – | –
13 | CCC(=O)c1c(O)c(C)c(O)c(C=O)c1O | inactive | inactive | inactive | inactive | – | – | inactive | Activity [14]: Not Active; Activity [15]: Not Active; IC50 [8]: 5 µg/mL (≈ 22.3 µM); IC50 [9]: 20 µg/mL (≈ 89.2 µM); Activity [13]: inactive
14 | COc1cccc2c1C(=O)c1c(O)c3c(c(O)c1C2=O)C[C@@](O)(C(=O)CO)C[C@@H]3O[C@H]1C[C@H](N)[C@H](O)[C@H](C)O1 | inactive | – | inactive | – | – | – | – | –
15 | CC(C)CC(=O)c1c(O)cc(O)c(C=O)c1O | inactive | inactive | inactive | inactive | 27 (≈ 113 µM) | 40 (≈ 168 µM) | inactive | IC50 [2]: 14 µg/mL (≈ 58.8 µM); Activity [16]: inactive; IC50 [5]: 9.5 µg/mL (≈ 39.9 µM); Activity [17]: inactive
16 | CC(C)CCOc1cc(O)c(C(=O)CC(C)C)c(O)c1C(=O)CC(C)C | – | – | – | – | 24 (≈ 65.8 µM) | > 40 | – | Activity [11]: Not Active; Activity [12]: Not Active
17 | C/C(=C\O)C(=O)c1c(O)cc(O)c(C=O)c1O | inactive | inactive | inactive | inactive | 29 (≈ 122 µM) | > 40 | inactive | Activity [11]: Not Active; Activity [12]: Not Active; IC50 [8]: 2 µg/mL (≈ 8.4 µM); IC50 [9]: 2.5 µg/mL (≈ 10.5 µM)
18 | CC(C)CCOc1cc(O)c(C(=O)CC(C)C)c(O)c1C=O | – | – | – | – | 4.2 (≈ 13.6 µM) | > 40 | – | Activity [11]: Not Active; Activity [12]: Not Active
19 | Cc1c(O)c(C=O)c(O)c(C=O)c1O | inactive | inactive | inactive | inactive | – | – | inactive | Activity [14]: Not Active; Activity [15]: Not Active; Activity [16]: inactive; Activity [17]: inactive; Activity [13]: inactive
20 | N=C(N)c1ccc(OCCCCCOc2ccc(C(=N)N)cc2)cc1 [PENTAMIDINE] | inactive | – | inactive | – | 1.5 (≈ 4.41 µM) | 4.9 (≈ 14.4 µM) | – | –
21 | CCC(=O)c1c(O)cc(O)c(C=O)c1O | inactive | inactive | inactive | inactive | – | – | inactive | IC50 [2]: 18 µg/mL (≈ 85.6 µM); IC50 [5]: 11 µg/mL (≈ 52.3 µM); IC50 [9]: 15 µg/mL (≈ 71.4 µM); Activity [17]: inactive; Activity [13]: inactive
22 | CC(C)CCc1c(O)c(C=O)c(O)c(C=O)c1O | inactive | inactive | inactive | inactive | – | – | inactive | Activity [14]: Not Active; Activity [15]: Not Active; Activity [16]: inactive; Activity [17]: inactive; Activity [13]: inactive
23 | CC(=O)c1c(O)cc(OCCC(C)C)c(C(C)=O)c1O | – | – | – | – | 40 (≈ 143 µM) | > 40 | – | Activity [11]: Not Active; Activity [12]: Not Active
24 | C[C@@H]1[C@H](O)[C@@H](C)/C=C/C=C/C=C/C=C/C=C/C=C/C=C/[C@H](O[C@@H]2O[C@H](C)[C@@H](O)[C@H](N)[C@@H]2O)C[C@@H]2O[C@](O)(C[C@@H](O)C[C@@H](O)[C@H](O)CC[C@@H](O)C[C@@H](O)CC(=O)O[C@H]1C)C[C@H](O)[C@H]2C(=O)O [AMPHOTERICIN B] | inactive | – | inactive | – | 0.32 (≈ 0.346 µM) | 0.9 (≈ 0.974 µM) | – | IC50 [8]: 0.3 µg/mL (≈ 0.325 µM); IC50 [9]: 0.7 µg/mL (≈ 0.758 µM)
25 | CC(=O)c1c(O)cc(O)c(C(C)=O)c1O | inactive | inactive | inactive | inactive | 27 (≈ 128 µM) | > 40 | inactive | IC50 [2]: 12 µg/mL (≈ 57.1 µM); Activity [16]: inactive; IC50 [5]: 11 µg/mL (≈ 52.3 µM); Activity [17]: inactive
26 | C=CCOc1cc(O)c(C(=O)CC(C)C)c(O)c1C(=O)CC(C)C | – | – | – | – | 14 (≈ 41.9 µM) | 36 (≈ 108 µM) | – | Activity [11]: Not Active; Activity [12]: Not Active
27 | CC(C)CCOc1cc(O)c(CCC(C)C)c(O)c1C=O | – | – | – | – | 10 (≈ 34 µM) | 36 (≈ 122 µM) | – | IC50 [2]: 4.6 µg/mL (≈ 15.6 µM); IC50 [5]: 11.5 µg/mL (≈ 39.1 µM)

Source: ChEMBL document CHEMBL1144532, “Antiprotozoal and antimicrobial activities of O-alkylated and formylated acylphloroglucinols” (Bioorg Med Chem, 2007)
